Values joined by “and” are separate entries in the source; they are usually repeats but may differ in a detail not shown here. Equal entries are not always repeated. Where two headings read alike, the source gives them in different places.
How the values were obtained:
Assay type in all cases: biochemical
[1] = molecular target: F1Fo-ATPase from E. coli in liposomes (Escherichia coli, UniProt P0ABB4)
[2] = molecular target: T1, F1Fo-ATPase in bovine SMPs (Bos taurus, UniProt P00829); experiment: Bovine SMP ATP synthesis steady-state kinetic assay; conditions: for Ki: Bovine, ±SE
Summary of the method: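 ATP synthesis by bovine heart SMPs was read by coupling ATP production to NADP⁺ reduction at varied ADP (1.875–1200 μM). SMPs were preincubated 5 min with aurovertin (1% DMSO final) or DMSO control before substrate or coupling reagents. Apparent parameters came from Michaelis-Menten fits at each inhibitor level, with secondary plots fit by eqs 2–4. 3D fits of velocity against MgADP and inhibitor used eq 6 (mixed inhibition model).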

[3] = molecular target: E. coli membrane F1Fo-ATPase (Escherichia coli, UniProt P0ABB4); experiment: E. coli everted membrane ATP hydrolysis steady-state kinetic assay
Summary of the method: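 Everted membrane vesicles came from E. coli strain LE392 and were used at 33 μg mL⁻¹, with 5 mM KCN to block chemiosmotic phosphorylation. ATP hydrolysis was read by the NADH-coupled assay, with aurovertin at 1% DMSO final. Michaelis-Menten fits of initial velocity gave apparent kinetic parameters at each inhibitor concentration. Secondary plots were fit with eqs 2–4, assuming residual catalytic activity at saturating inhibitor.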

[4] = molecular target: T1, F1Fo-ATPase in bovine SMPs; experiment: Bovine SMP ATP hydrolysis steady-state kinetic assay; conditions: for Vmax2 (maximal catalytic rate of ESI complex) / Ki: Bovine, ±SE
[5] = HMM-based FRET level assignment, presence of aurovertin
[6] = aurovertin and ATP, Gaussian fit
[7] = bovine, synthesis vs hydrolysis

Chain of F1Fo-ATPase from E. coli in liposomes (P0ABB4 2-460 limits assumed): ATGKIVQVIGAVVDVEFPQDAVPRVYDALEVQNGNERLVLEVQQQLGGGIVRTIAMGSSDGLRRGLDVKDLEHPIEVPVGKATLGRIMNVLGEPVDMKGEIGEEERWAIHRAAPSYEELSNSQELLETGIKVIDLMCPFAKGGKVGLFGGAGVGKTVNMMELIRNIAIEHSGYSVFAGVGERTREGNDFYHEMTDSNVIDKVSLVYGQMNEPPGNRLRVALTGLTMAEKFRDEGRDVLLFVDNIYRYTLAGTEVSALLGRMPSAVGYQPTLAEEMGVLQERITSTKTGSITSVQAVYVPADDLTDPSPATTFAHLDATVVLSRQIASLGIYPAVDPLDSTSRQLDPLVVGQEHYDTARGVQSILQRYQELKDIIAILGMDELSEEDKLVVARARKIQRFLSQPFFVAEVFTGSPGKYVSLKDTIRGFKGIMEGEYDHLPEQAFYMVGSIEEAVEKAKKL

## CC[C@H]1O[C@]2(C)[C@H](OC(C)=O)[C@@]1(C)O[C@@H](/C=C/C=C/C=C/c1oc(=O)cc(OC)c1C)[C@@H]2O [aurovertin, Aurovertin B]
[1]; 20 μM drug, 1 mM ATP
  remaining activity (turnover ratio in presence and absence of aurovertin): about 60%
[1]; [5]
  dwell time decay component τ: 28 ± 11 ms
  dwell time rise time τ: 16 ± 8 ms
[1]; [6]
  proximity factor P maximum, H level: 0.75
  proximity factor P maximum, L level: 0.31
  proximity factor P maximum, M level: 0.51
[1]; saturating (20 μM) aurovertin, of 3685 marked photon bursts
  fraction of F1Fo-ATPases showing stepwise changing FRET levels: 10.4%
[2]; ATP synthesis
  enzyme activity at saturating substrate and inhibitor concentrations: inactive
[2]; ATP synthesis, bovine SMPs
  increase in the value of the apparent Km: > 2 fold
[2]; bovine SMPs
  mechanism of inhibition of ATP synthesis: mixed inhibitor
[2]; [7]
  decrease of Ki(E) during ATP synthesis versus hydrolysis: 60 fold
  decrease of Ki(ES) during ATP synthesis versus hydrolysis: 5 fold
[2]; read-out: Ki(E), ATP synthesis, 3D fit eq 6, n(E)=1, n(ES)=1
  Ki: 13 ± 4 nM
[2]; read-out: Ki(E), ATP synthesis, 3D fit eq 6, n(E)=2, n(ES)=1
  Ki: 16 ± 2 nM
[2]; read-out: Ki(ES), ATP synthesis, 3D fit eq 6, n(E)=1, n(ES)=1
  Ki: 22 ± 3 nM
[2]; read-out: Ki(ES), ATP synthesis, 3D fit eq 6, n(E)=2, n(ES)=1
  Ki: 25 ± 4 nM
[3]; E. coli, 3D fit eq 5, n(E)=2, n(ES)=1, ±SE
  Vmax2 (maximal catalytic rate of ESI complex): 0.06 ± 0.01 µmol/min/mg
[3]; everted E. coli membranes, eq 5 fit
  residual activity at saturating aurovertin: ~ 20% and 20%
[3]; read-out: Ki(E), E. coli, 3D fit eq 5, n(E)=2, n(ES)=1, ±SE
  Ki: 430 ± 70 nM
[3]; read-out: Ki(ES), E. coli, 3D fit eq 5, n(E)=2, n(ES)=1, ±SE
  Ki: 150 ± 20 nM
[4]; ATP hydrolysis, saturating aurovertin concentrations
  increase of the value of Vmax/Km: 50%
[4]; ATP hydrolysis, 3D fit eq 5, n(E)=1, n(ES)=1
  Vmax2 (maximal catalytic rate of ESI complex): 0.23 ± 0.01 µmol/min/mg
[4]; ATP hydrolysis, 3D fit eq 5, n(E)=2, n(ES)=1
  Vmax2 (maximal catalytic rate of ESI complex): 0.22 ± 0.01 µmol/min/mg
[4]; bovine SMPs
  mechanism of inhibition of ATP hydrolysis: mixed mechanism of inhibition
[4]; read-out: Ki(E), ATP hydrolysis, 3D fit eq 5, n(E)=1, n(ES)=1
  Ki: 820 ± 250 nM
[4]; read-out: Ki(E), ATP hydrolysis, 3D fit eq 5, n(E)=2, n(ES)=1
  Ki: 960 ± 250 nM
[4]; read-out: Ki(ES), ATP hydrolysis, 3D fit eq 5, n(E)=1, n(ES)=1
  Ki: 119 ± 17 nM
[4]; read-out: Ki(ES), ATP hydrolysis, 3D fit eq 5, n(E)=2, n(ES)=1
  Ki: 120 ± 17 nM
[4]; saturating aurovertin, fit eq 2-4, n=1
  decrease of the value of Vmax for catalysis of ATP hydrolysis: ~ 2.5 fold

— paper PMC2757082 (Biopolymers, 2009)
